Values after ≈ are worked out from the molar mass of the structure shown. Active and inactive are the calls of the source. The rule behind the calls is not given here.
What was measured:
Acinetobacter baumannii = test: Antimicrobial activity against Acinetobacter baumannii by broth microdilution method; type: functional
Klebsiella aerogenes = test: Antimicrobial activity against Enterobacter aerogenes by broth microdilution method; type: functional, organism-based
Pseudomonas aeruginosa = test: Antimicrobial activity against Pseudomonas aeruginosa by broth microdilution method; type: functional, organism-based
Staphylococcus aureus [1] = test: Antimicrobial activity against Staphylococcus aureus by broth microdilution method; type: functional
HEK293 [2] = test: Cytotoxicity against human HEK293 cells assessed as reduction in cell viability at 50 ug/ml after 24 hrs by resazurin dye based method; settings: hek293, 24 h
Procedure, shortened: (§1)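 HEK-293 human embryonic kidney cells were exposed to test compounds at 25 and 50 μg/mL and incubated for 24 h. Growth inhibition was read by resazurin assay and expressed as percent cell viability.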

Staphylococcus aureus [3] = test: Growth inhibition of methicillin-resistant Staphylococcus aureus LAC after 20 to 24 hrs by resazurin dye based method; type: functional
Bacillus subtilis = test: Antimicrobial activity against Bacillus subtilis by broth microdilution method; type: functional
HEK293 [4] = test: Cytotoxicity against human HEK293 cells assessed as reduction in cell viability at 25 to 50 ug/ml after 24 hrs by resazurin dye based method; settings: hek293, 24 h; procedure, shortened: as §1
Staphylococcus aureus [5] = test: Antimicrobial activity against methicillin-resistant Staphylococcus aureus by broth microdilution method; type: functional
Staphylococcus aureus [6] = test: Growth inhibition of methicillin-sensitive Staphylococcus aureus UAMS-1 after 20 to 24 hrs by resazurin dye based method; type: functional
[7] = tested on: Panel NCI-60 (60 carcinoma cell lines); test: Cytotoxicity against human NCI60 cells assessed as reduction in cell viability at 10 uM after 24 hrs by resazurin dye based method

Molecule	MIC (Acinetobacter baumannii)	MIC (Klebsiella aerogenes)	MIC (Pseudomonas aeruginosa)	MIC (Staphylococcus aureus [1])	Activity (HEK293 [2])	MIC (Staphylococcus aureus [3])	MIC (Bacillus subtilis)	Activity (HEK293 [4])	MIC (Staphylococcus aureus [5])	MIC (Staphylococcus aureus [6])	Activity [7]
COLISTIN	12.5 µg/mL	0.39 µg/mL	0.78 µg/mL								
O=C(O)c1ccc(-n2cc(/C=N/Nc3ccc(Br)cc3)c(-c3ccc(F)c(F)c3)n2)cc1	0.78 µg/mL (≈ 1.57 µM)	inactive	inactive	3.12 µg/mL (≈ 6.27 µM)	> 80%	12.5 µg/mL (≈ 25.1 µM)	1.56 µg/mL (≈ 3.14 µM)	Non-Toxic	1.56 µg/mL (≈ 3.14 µM)	12.5 µg/mL (≈ 25.1 µM)	Non-Toxic
O=C(O)c1ccc(N/N=C/c2cn(-c3ccc(C(=O)O)cc3)nc2-c2ccc(F)cc2F)cc1	inactive	inactive	inactive	inactive			inactive		inactive		
O=C(O)c1ccc(-n2cc(/C=N/Nc3ccc([N+](=O)[O-])cc3)c(-c3ccc(F)c(F)c3)n2)cc1	inactive	inactive	inactive	inactive			inactive		inactive		
O=C(O)c1cn(C2CC2)c2cc(N3CCNCC3)c(F)cc2c1=O [CIPROFLOXACIN]							1.56 µg/mL (≈ 4.71 µM)				
O=C(O)c1ccc(-n2cc(/C=N/Nc3ccc(Cl)cc3Cl)c(-c3ccc(F)c(F)c3)n2)cc1	3.12 µg/mL (≈ 6.41 µM)	inactive	inactive	1.56 µg/mL (≈ 3.2 µM)		6.25 µg/mL (≈ 12.8 µM)	0.78 µg/mL (≈ 1.6 µM)		1.56 µg/mL (≈ 3.2 µM)	6.25 µg/mL (≈ 12.8 µM)	
O=C(O)c1ccc(-n2cc(/C=N/Nc3ccc(Br)cc3)c(-c3ccc(F)cc3F)n2)cc1	1.56 µg/mL (≈ 3.14 µM)	inactive	inactive	12.5 µg/mL (≈ 25.1 µM)	> 80%	25 µg/mL (≈ 50.3 µM)	12.5 µg/mL (≈ 25.1 µM)	Non-Toxic	12.5 µg/mL (≈ 25.1 µM)	25 µg/mL (≈ 50.3 µM)	Non-Toxic
O=C(O)c1ccc(-n2cc(/C=N/Nc3ccc(Cl)cc3Cl)c(-c3ccc(F)cc3F)n2)cc1	12.5 µg/mL (≈ 25.7 µM)	inactive	inactive	3.12 µg/mL (≈ 6.41 µM)	> 80%	12.5 µg/mL (≈ 25.7 µM)	0.78 µg/mL (≈ 1.6 µM)	Non-Toxic	0.78 µg/mL (≈ 1.6 µM)	25 µg/mL (≈ 51.3 µM)	Non-Toxic
O=C(O)c1ccc(-n2cc(/C=N/Nc3ccc(Cl)cc3)c(-c3ccc(F)c(F)c3)n2)cc1	1.56 µg/mL (≈ 3.44 µM)	inactive	inactive	6.25 µg/mL (≈ 13.8 µM)	> 80%		6.25 µg/mL (≈ 13.8 µM)	Non-Toxic	6.25 µg/mL (≈ 13.8 µM)		Non-Toxic
O=C(O)c1ccc(-n2cc(/C=N/Nc3ccc(F)cc3)c(-c3ccc(F)c(F)c3)n2)cc1	6.25 µg/mL (≈ 14.3 µM)	inactive	inactive	25 µg/mL (≈ 57.3 µM)	> 80%		25 µg/mL (≈ 57.3 µM)	Non-Toxic	25 µg/mL (≈ 57.3 µM)		Non-Toxic
O=C(O)c1ccc(-n2cc(/C=N/N3CCCCC3)c(-c3ccc(F)cc3F)n2)cc1	inactive	inactive	inactive	inactive			inactive		inactive		
O=C(O)c1ccc(-n2cc(/C=N/Nc3cc(F)ccc3F)c(-c3ccc(F)cc3F)n2)cc1	12.5 µg/mL (≈ 27.5 µM)	inactive	inactive	12.5 µg/mL (≈ 27.5 µM)			3.12 µg/mL (≈ 6.87 µM)		12.5 µg/mL (≈ 27.5 µM)		
O=C(O)c1ccc(-n2cc(/C=N/Nc3cc(F)ccc3F)c(-c3ccc(F)c(F)c3)n2)cc1	6.25 µg/mL (≈ 13.8 µM)	inactive	inactive	inactive	69%		3.12 µg/mL (≈ 6.88 µM)	Non-Toxic	inactive		Non-Toxic
O=C(O)c1ccc(-n2cc(/C=N/Nc3ccccc3)c(-c3ccc(F)c(F)c3)n2)cc1	6.25 µg/mL (≈ 14.9 µM)	inactive	inactive	25 µg/mL (≈ 59.8 µM)	> 80%		25 µg/mL (≈ 59.8 µM)	Non-Toxic	25 µg/mL (≈ 59.8 µM)		Non-Toxic
O=C(O)c1ccc(-n2cc(/C=N/Nc3cccc(F)c3)c(-c3ccc(F)c(F)c3)n2)cc1	6.25 µg/mL (≈ 14.3 µM)	inactive	inactive	12.5 µg/mL (≈ 28.6 µM)	> 80%		12.5 µg/mL (≈ 28.6 µM)	Non-Toxic	12.5 µg/mL (≈ 28.6 µM)		Non-Toxic

Reference: ChEMBL document CHEMBL4229449, “Synthesis and antimicrobial studies of hydrazone derivatives of 4-[3-(2,4-difluorophenyl)-4-formyl-1H-pyrazol-1-yl]benzoic acid and 4-[3-(3,4-difluorophenyl)-4-formyl-1H-pyrazol-1-yl]benzoic acid” (Bioorg Med Chem Lett, 2018)
